Assay results taken from ChEMBL document CHEMBL1629527, “In vitro antifungal activities of bis(alkylpyridinium)alkane compounds against pathogenic yeasts and molds” (Antimicrob Agents Chemother, 2010).
≈ marks a conversion by molar mass, not a printed value.

Experiments:
Clavispora lusitaniae = experiment: Antifungal activity against Candida lusitaniae after 24 to 72 hrs by broth microdilution method; type: functional
Procedure, shortened: (§1)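 Broth microdilution MIC per CLSI M27-A3 (yeasts) or M38-A2 (molds). RPMI 1640 with L-glutamine, without bicarbonate, buffered to pH 7.0 with 0.165 M MOPS. Final test range for the compounds was 0.175–87.5 μM. Incubation at 35°C with visual reading at 24–72 h. MIC was the lowest concentration giving 100% inhibition versus the growth control (azoles 50% or 100%, by organism). Each isolate was run in duplicate in two independent experiments.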

Candida parapsilosis = experiment: Antifungal activity against Candida parapsilosis after 24 to 72 hrs by broth microdilution method; type: functional; conditions: Lodderomyces parapsilosis; procedure, shortened: as §1
Nakaseomyces glabratus = experiment: Antifungal activity against Candida glabrata after 24 to 72 hrs by broth microdilution method; type: functional; procedure, shortened: as §1
Candida tropicalis = experiment: Antifungal activity against Candida tropicalis after 24 to 72 hrs by broth microdilution method; type: functional; procedure, shortened: as §1
[1] = tested on: Cryptococcus gattii species complex; experiment: Antifungal activity against Cryptococcus gattii after 24 to 72 hrs by broth microdilution method; type: functional, Cryptococcus bacillisporus; procedure, shortened: as §1
[2] = tested on: Meyerozyma guilliermondii; experiment: Antifungal activity against Candida guilliermondii after 24 to 72 hrs by broth microdilution method; type: functional; procedure, shortened: as §1
Pichia kudriavzevii = experiment: Antifungal activity against Candida krusei after 24 to 72 hrs by broth microdilution method; type: functional; procedure, shortened: as §1
Candida dubliniensis = experiment: Antifungal activity against Candida dubliniensis after 24 to 72 hrs by broth microdilution method; type: functional; procedure, shortened: as §1
Candida albicans = experiment: Antifungal activity against Candida albicans after 24 to 72 hrs by broth microdilution method; type: functional
Procedure, shortened: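 CLSI M27-A3 broth microdilution for yeasts in RPMI 1640 with L-glutamine and no bicarbonate, buffered with 0.165 M MOPS to pH 7.0. Compounds were dissolved in water and tested at 0.175–87.5 μM final, 35°C. MIC was read visually at 24–72 h as 100% inhibition versus growth control. For MFC, 30 μl from clear wells went onto SDA at 35°C for 48–72 h, reading the lowest concentration without colonies. Duplicates, two independent runs.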

Cryptococcus neoformans = experiment: Antifungal activity against Cryptococcus neoformans after 24 to 72 hrs by broth microdilution method; type: functional; procedure, shortened: as §1

| SMILES | MIC (Clavispora lusitaniae) [µg/mL] | MIC50 (Clavispora lusitaniae) [µg/mL] | MIC90 (Clavispora lusitaniae) [µg/mL] | MIC (Candida parapsilosis) [µg/mL] | MIC50 (Candida parapsilosis) [µg/mL] | MIC90 (Candida parapsilosis) [µg/mL] | MIC (Nakaseomyces glabratus) [µg/mL] | MIC50 (Nakaseomyces glabratus) [µg/mL] | MIC90 (Nakaseomyces glabratus) [µg/mL] | MIC (Candida tropicalis) [µg/mL] | MIC50 (Candida tropicalis) [µg/mL] | MIC90 (Candida tropicalis) [µg/mL] | MIC [1] [µg/mL] | MIC50 [1] [µg/mL] | MIC90 [1] [µg/mL] | MIC [2] [µg/mL] | MIC50 [2] [µg/mL] | MIC90 [2] [µg/mL] | MIC (Pichia kudriavzevii) [µg/mL] | MIC50 (Pichia kudriavzevii) [µg/mL] | also measured |
| --- | --- | --- | --- | --- | --- | --- | --- | --- | --- | --- | --- | --- | --- | --- | --- | --- | --- | --- | --- | --- | --- |
| OC(Cn1cncn1)(Cn1cncn1)c1ccc(F)cc1F [FLUCONAZOLE] | 2.64 (≈ 8.62 µM) | 2 (≈ 6.53 µM) | 4 (≈ 13.1 µM) | 2.14 (≈ 6.99 µM) | 2 (≈ 6.53 µM) | 4 (≈ 13.1 µM) | 32 (≈ 104 µM) | 16 (≈ 52.2 µM) | 256 (≈ 836 µM) | 1.41 (≈ 4.6 µM) | 1 (≈ 3.27 µM) | 4 (≈ 13.1 µM) | 4 (≈ 13.1 µM) | 4 (≈ 13.1 µM) | 8 (≈ 26.1 µM) | 7.46 (≈ 24.4 µM) | 4 (≈ 13.1 µM) | 16 (≈ 52.2 µM) | 84.5 (≈ 276 µM) | 64 (≈ 209 µM) | MIC90 (Pichia kudriavzevii): 128 µg/mL (≈ 418 µM); MIC (Candida dubliniensis): 0.43 µg/mL (≈ 1.4 µM); MIC50 (Candida dubliniensis): 0.25 µg/mL (≈ 0.816 µM); MIC90 (Candida dubliniensis): 0.5 µg/mL (≈ 1.63 µM); MIC (Candida albicans): 1.15 µg/mL (≈ 3.75 µM); MIC50 (Candida albicans): 0.5 µg/mL (≈ 1.63 µM); MIC90 (Candida albicans): 16 µg/mL (≈ 52.2 µM); MIC (Cryptococcus neoformans): 4.59 µg/mL (≈ 15 µM); MIC50 (Cryptococcus neoformans): 4 µg/mL (≈ 13.1 µM); MIC90 (Cryptococcus neoformans): 16 µg/mL (≈ 52.2 µM) |
| CC[C@@H]([C@H](C)O)n1ncn(-c2ccc(N3CCN(c4ccc(OC[C@@H]5CO[C@@](Cn6cncn6)(c6ccc(F)cc6F)C5)cc4)CC3)cc2)c1=O [POSACONAZOLE] | 0.015 (≈ 0.0214 µM) | 0.016 (≈ 0.0228 µM) | 0.03 (≈ 0.0428 µM) | 0.049 (≈ 0.0699 µM) | 0.06 (≈ 0.0856 µM) | 0.06 (≈ 0.0856 µM) | 1.23 (≈ 1.76 µM) | 1 (≈ 1.43 µM) | 8 (≈ 11.4 µM) | 0.061 (≈ 0.087 µM) | 0.06 (≈ 0.0856 µM) | 0.25 (≈ 0.357 µM) | 0.04 (≈ 0.0571 µM) | 0.03 (≈ 0.0428 µM) | 0.06 (≈ 0.0856 µM) | 0.14 (≈ 0.2 µM) | 0.125 (≈ 0.178 µM) | 0.25 (≈ 0.357 µM) | 0.18 (≈ 0.257 µM) | 0.125 (≈ 0.178 µM) | MIC90 (Pichia kudriavzevii): 0.25 µg/mL (≈ 0.357 µM); MIC (Candida dubliniensis): 0.014 µg/mL (≈ 0.02 µM); MIC50 (Candida dubliniensis): 0.008 µg/mL (≈ 0.0114 µM); MIC90 (Candida dubliniensis): 0.03 µg/mL (≈ 0.0428 µM); MIC (Candida albicans): 0.04 µg/mL (≈ 0.0571 µM); MIC50 (Candida albicans): 0.02 µg/mL (≈ 0.0285 µM); MIC90 (Candida albicans): 0.18 µg/mL (≈ 0.257 µM); MIC (Cryptococcus neoformans): 0.07 µg/mL (≈ 0.0999 µM); MIC50 (Cryptococcus neoformans): 0.06 µg/mL (≈ 0.0856 µM); MIC90 (Cryptococcus neoformans): 0.125 µg/mL (≈ 0.178 µM) |
| CCC(C)n1ncn(-c2ccc(N3CCN(c4ccc(OCC5COC(Cn6cncn6)(c6ccc(Cl)cc6Cl)O5)cc4)CC3)cc2)c1=O (stereo not given) [ITRACONAZOLE] | 0.09 (≈ 0.128 µM) | 0.06 (≈ 0.085 µM) | 0.25 (≈ 0.354 µM) | 0.07 (≈ 0.0992 µM) | 0.06 (≈ 0.085 µM) | 0.125 (≈ 0.177 µM) | 1.15 (≈ 1.63 µM) | 0.5 (≈ 0.709 µM) | 16 (≈ 22.7 µM) | 0.11 (≈ 0.156 µM) | 0.125 (≈ 0.177 µM) | 0.25 (≈ 0.354 µM) | 0.07 (≈ 0.0992 µM) | 0.06 (≈ 0.085 µM) | 0.125 (≈ 0.177 µM) | 0.5 (≈ 0.709 µM) | 0.5 (≈ 0.709 µM) | 1 (≈ 1.42 µM) | 0.33 (≈ 0.468 µM) | 0.25 (≈ 0.354 µM) | MIC90 (Pichia kudriavzevii): 0.5 µg/mL (≈ 0.709 µM); MIC (Candida dubliniensis): 0.028 µg/mL (≈ 0.0397 µM); MIC50 (Candida dubliniensis): 0.03 µg/mL (≈ 0.0425 µM); MIC90 (Candida dubliniensis): 0.06 µg/mL (≈ 0.085 µM); MIC (Candida albicans): 0.07 µg/mL (≈ 0.0992 µM); MIC50 (Candida albicans): 0.04 µg/mL (≈ 0.0567 µM); MIC90 (Candida albicans): 0.09 µg/mL (≈ 0.128 µM); MIC (Cryptococcus neoformans): 0.06 µg/mL (≈ 0.085 µM); MIC50 (Cryptococcus neoformans): 0.06 µg/mL (≈ 0.085 µM); MIC90 (Cryptococcus neoformans): 0.125 µg/mL (≈ 0.177 µM) |
